Experimental data as given in ChEMBL document CHEMBL1137481, “Discovery of platelet-type 12-human lipoxygenase selective inhibitors by high-throughput screening of structurally diverse libraries” (Bioorg Med Chem, 2007).

How the values were obtained:
[1] = molecular target: T1, Polyunsaturated fatty acid lipoxygenase ALOX15 (Homo sapiens, UniProt P16050); experiment: Inhibition of human 15-hLO1
T1 sequence (P16050 whole entry): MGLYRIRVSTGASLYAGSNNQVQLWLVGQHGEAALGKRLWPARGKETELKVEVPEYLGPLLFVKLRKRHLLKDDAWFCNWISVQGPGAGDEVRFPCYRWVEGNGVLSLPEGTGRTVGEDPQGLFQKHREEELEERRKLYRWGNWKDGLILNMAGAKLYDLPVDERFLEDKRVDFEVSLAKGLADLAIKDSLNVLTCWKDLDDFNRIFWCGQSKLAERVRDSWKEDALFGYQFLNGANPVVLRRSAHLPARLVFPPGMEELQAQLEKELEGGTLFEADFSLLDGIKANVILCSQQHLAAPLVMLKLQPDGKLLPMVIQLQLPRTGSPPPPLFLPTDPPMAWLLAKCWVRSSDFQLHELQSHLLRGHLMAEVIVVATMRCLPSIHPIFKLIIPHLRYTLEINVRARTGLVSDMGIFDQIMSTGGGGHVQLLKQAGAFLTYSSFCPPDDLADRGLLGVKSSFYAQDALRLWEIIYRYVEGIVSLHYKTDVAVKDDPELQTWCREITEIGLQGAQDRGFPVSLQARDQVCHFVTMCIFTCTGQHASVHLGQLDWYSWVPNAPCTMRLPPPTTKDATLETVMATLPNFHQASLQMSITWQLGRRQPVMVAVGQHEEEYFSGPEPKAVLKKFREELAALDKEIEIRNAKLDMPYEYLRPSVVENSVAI

[2] = species on record: Homo sapiens; experiment: Selectivity for 12-hLO over 15-hLO1
Method in brief: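 Ratio of IC50 for 15-hLO-1 over IC50 for 12-hLO. Both come from the 234 nm conjugated-diene rate assay: 12-hLO with arachidonic acid at pH 8, 15-hLO-1 with linoleic acid at pH 7.5, 0.01% Triton X-100, 23 °C. IC50 taken from saturation-curve fits.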

[3] = molecular target: T2, Polyunsaturated fatty acid lipoxygenase ALOX12 (Homo sapiens, UniProt P18054); experiment: Inhibition of human 12-hLO
T2 sequence (P18054 whole entry): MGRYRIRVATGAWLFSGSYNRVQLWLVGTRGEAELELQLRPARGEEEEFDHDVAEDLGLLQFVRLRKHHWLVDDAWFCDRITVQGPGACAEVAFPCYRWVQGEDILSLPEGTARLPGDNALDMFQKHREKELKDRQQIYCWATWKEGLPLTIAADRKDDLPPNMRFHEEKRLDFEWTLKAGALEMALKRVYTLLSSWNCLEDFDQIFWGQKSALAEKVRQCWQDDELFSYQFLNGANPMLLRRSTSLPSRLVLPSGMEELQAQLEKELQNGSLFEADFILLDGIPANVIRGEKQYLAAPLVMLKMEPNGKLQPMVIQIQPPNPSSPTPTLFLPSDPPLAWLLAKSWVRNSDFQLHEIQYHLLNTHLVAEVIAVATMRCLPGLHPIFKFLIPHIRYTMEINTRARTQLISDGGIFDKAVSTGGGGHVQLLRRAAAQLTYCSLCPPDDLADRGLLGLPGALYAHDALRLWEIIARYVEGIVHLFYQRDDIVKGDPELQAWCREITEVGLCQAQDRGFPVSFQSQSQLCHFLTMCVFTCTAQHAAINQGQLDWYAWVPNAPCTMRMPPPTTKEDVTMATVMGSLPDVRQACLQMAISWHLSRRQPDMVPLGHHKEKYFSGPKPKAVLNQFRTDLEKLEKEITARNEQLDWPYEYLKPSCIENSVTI
Method in brief: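 Rate from conjugated diene formation at 234 nm, room temperature (23 °C), stirred 2 mL reactions. 12-hLO (N-terminal His6-tagged, ~40 nM) with arachidonic acid in 25 mM Hepes pH 8, 0.01% Triton X-100. 15-hLO-1 (His6-tagged, ~40 nM) with linoleic acid, 15-hLO-2 (1 µM, SF9-expressed) with arachidonic acid, both in 25 mM Hepes pH 7.5, 0.01% Triton X-100. Rates at various inhibitor concentrations fit to saturation curve for IC50.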

[4] = molecular target: T3, Polyunsaturated fatty acid lipoxygenase ALOX12 (Homo sapiens) (UniProt P18054); experiment: Inhibition of human 12-hLO at 40 uM by HTP assay
T3 sequence (whole entry): T2 sequence (P18054 whole entry)
Method in brief: (§1)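 384-well xylenol orange endpoint assay. 30 µM substrate (arachidonic acid for 12-hLO in 25 mM Hepes pH 8.0; linoleic acid for 15-hLO-1 in 25 mM HEPES pH 7.5), 0.1% Triton X-100. Inhibitor at 40 µM final from DMSO. Reactions started with ~40 nM enzyme and stopped at ~35% completion with 100 µM xylenol orange and 150 µM ferrous ammonium sulfate in 25 mM H2SO4. Read at 560 nm after 30 min dark shaking. Triplicate, normalised to no-enzyme and DMSO controls.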

[5] = molecular target: T4, Polyunsaturated fatty acid lipoxygenase ALOX15 (Homo sapiens) (UniProt P16050); experiment: Inhibition of human 15-hLO1 at 40 uM by HTP assay; method in brief: as §1
T4 sequence (whole entry): T1 sequence (P16050 whole entry)

[6] = molecular target: T4, Polyunsaturated fatty acid lipoxygenase ALOX15 (Homo sapiens); experiment: Inhibition of human 15-hLO1 at 10 uM by MI assay
Method in brief: (§2)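 One-point manual continuous assay at 23 °C, stirred, following conjugated diene at 234 nm. 12-hLO (~40 nM, His6-tagged) with arachidonic acid in 25 mM Hepes pH 8, 0.01% Triton X-100. 15-hLO-1 (~40 nM) with linoleic acid in 25 mM Hepes pH 7.5, 0.01% Triton X-100. 10 µM inhibitor.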

[7] = molecular target: T3, Polyunsaturated fatty acid lipoxygenase ALOX12 (Homo sapiens); experiment: Inhibition of human 12-hLO at 10 uM by MI assay; method in brief: as §2

| Structure (SMILES) | Ki [1] | Ratio Ki [2] | Ki [3] | IC50 [3] | inhibition [4] | inhibition [5] | inhibition [6] | inhibition [7] |
| --- | --- | --- | --- | --- | --- | --- | --- | --- |
| C[C@H](NC(=O)[C@H](C[C@H](C)C(Cl)(Cl)Cl)N(C)C(=O)C[C@H](C)C(Cl)(Cl)Cl)c1nccs1 [DYSIDENIN] | 8 µM | 1 | 9 µM |  |  |  |  |  |
| C[C@H](c1nccs1)N(C)C(=O)[C@H](C[C@H](C)C(Cl)(Cl)Cl)NC(=O)C[C@H](C)C(Cl)(Cl)Cl [NEODYSIDENIN] |  |  | 17 µM | > 100000 nM |  |  |  |  |
| Oc1c(Cl)cc(C(c2cc(Cl)c(O)c(Cl)c2)C(c2cc(Cl)c(O)c(Cl)c2)c2cc(Cl)c(O)c(Cl)c2)cc1Cl |  |  |  | 210 nM | 70% | 37% | 36% | 100% |
| O=C(O)c1cc(C(=O)C(=O)c2cc(C(=O)O)c(O)c3ccccc23)c2ccccc2c1O |  |  |  | 150 nM | 46% | 0% | 0% | 88% |
| Oc1cccc2ccc(SSc3ccc4cccc(O)c4n3)nc12 |  |  |  |  | 71% | 39% | 0% | 0% |
| COc1c(O)cc2oc3cc(O)c(CC=C(C)C)c(O)c3c(=O)c2c1CC=C(C)C [MANGOSTIN] |  |  |  | 580 nM | 47% | 12% | 36% | 100% |
